High-throughput results deposited in PubChem BioAssay by several laboratories.
The full list was thinned out, with hits kept by preference.
ABCG2 inh: human ABCG2 inhibition, ABCB1 as counter-screen. inhibition, % at 6.6 µM. hit rate 0.1% among 190,000. Q9UNQ0. IgMXP3 cells, JC-1 efflux, flow cytometry. AID 1325;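 active = inhibition above 80%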;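 note: 0% = DMSO and 100% = nicardipine control wells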
Target sequence (Q9UNQ0 whole entry, looked up): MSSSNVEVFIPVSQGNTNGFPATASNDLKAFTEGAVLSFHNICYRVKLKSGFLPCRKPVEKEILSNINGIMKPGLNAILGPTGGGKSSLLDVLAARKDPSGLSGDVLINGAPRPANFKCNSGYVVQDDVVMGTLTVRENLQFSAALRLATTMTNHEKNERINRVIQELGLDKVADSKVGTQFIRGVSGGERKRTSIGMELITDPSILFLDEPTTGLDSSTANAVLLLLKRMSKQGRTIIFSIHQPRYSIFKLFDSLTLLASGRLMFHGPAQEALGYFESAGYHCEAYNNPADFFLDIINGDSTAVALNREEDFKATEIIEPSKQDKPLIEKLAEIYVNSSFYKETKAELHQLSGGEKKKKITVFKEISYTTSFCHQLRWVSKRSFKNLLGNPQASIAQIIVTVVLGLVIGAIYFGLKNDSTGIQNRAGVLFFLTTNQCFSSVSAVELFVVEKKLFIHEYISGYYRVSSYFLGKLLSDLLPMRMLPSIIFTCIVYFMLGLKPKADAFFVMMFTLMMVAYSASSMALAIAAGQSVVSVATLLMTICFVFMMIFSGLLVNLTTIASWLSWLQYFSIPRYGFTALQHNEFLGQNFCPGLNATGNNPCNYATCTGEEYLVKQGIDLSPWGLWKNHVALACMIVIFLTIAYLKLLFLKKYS
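Incubation: cells with compound and JC-1, 10 min at 25 °C, rotating, no wash / Test system: IgMXP3 (ABCG2) plus far-red-tagged CCRF-Adr (ABCB1) cells / Compound dosing: one concentration, 6.6 µM final / Also added: JC-1 fluorescent substrate / Evaluation: efflux inhibition in percent versus controls / Detection: flow cytometry, 530 nm JC-1 signal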
ABCB1 inh: inhibitors of human ABCB1 transporter, ABCG2 counter-screen; P08183; CCRF-Adr cells, JC-1 efflux, flow cytometry; inhibition, % at 6.6 µM; hit rate 0.067% among 190,000; in the data active = inhibition above about 40%;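 note: 0% = vehicle and 100% = reference inhibitor; higher value means more JC-1 retained so stronger ABCB1 efflux block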
PKD1 kinase inh: PKD1 (human) kinase inhibition | Q15139 | PKD1 kinase fluorescence polarization assay | inhibition, % (no concentration beside the values) | AID 797 | hit rate 0.056% among 200,000
Avidin fluor: compound fluoresces at 488/530 nm on avidin beads; hit rate 0.38% among 220,000; fluorescence (KMESF) at 10 µM; compound fluorescence 488/530 nm, flow cytometry; stronger effect = higher value; in the data active = fluorescence above about 47
Lmaj promast: reduces viability of Leishmania major promastigotes; resazurin fluorescence viability; inhibition, % at 10 µM; hit rate 9% among 200,000; AID 1063;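 note: promastigotes grown with compound for 44 hours at 28 °C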
GSH bead fluor: GSH bead compound fluorescence profile. GSH beads flow cytometry, compound fluorescence 488/530 nm; stronger effect = higher value. fluorescence (KMESF) at 10 µM. hit rate 0.25% among 190,000. AID 1776; in the data active = fluorescence above about 89;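 note: glutathione beads carrying GST-tagged Bcl family fusion proteins plus one bare bead set; values are compound well signal with DMSO vehicle wells as background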
The depositor's hits bear a star; x = no result given. Cut-off read from the data, not from the text of the source, unless noted: active = inhibition above about 50%; inactive = the rest.

SMILES	ABCG2 inh	ABCB1 inh	PKD1 kinase inh	Avidin fluor	Lmaj promast	GSH bead fluor
CCOP(=O)(OCC)C(Cc1ccccc1)NC(C)=O (configuration not stated)	x	x	x	8	x	x
CSCc1nnc2n1-c1ccc(Cl)cc1C(c1ccccc1)=NC2	-3	0	-1	8	94*	11
CC(C)N1CCN(Cc2cccc([N+](=O)[O-])c2)CC1	1	1	-2	12	-4	9
COc1ccc(NC2=NC(C)(C)CS2)cc1	0	0	-8	8	12	14
CC12CCCCC1N(O)CN2O (configuration not stated)	1	0	3	7	-5	4
CCCCCSc1cc(OC)c(CCN)cc1OC	2	-1	11	13	92*	24
CC(=O)N1CCC(N2CCCC(C(=O)c3cccc(Cl)c3)C2)CC1 (configuration not stated)	2	1	-3	9	92*	12
CC1Oc2cc3c(-c4c(O)cc(O)c5c(O)c6c(cc45)OC(C)C(C)C6=O)c(O)cc(O)c3c(O)c2C(=O)C1C (configuration not stated)	x	x	x	0	x	x
CCOP(=O)(OCC)C(NC(=O)c1ccccc1C)C(Cl)(Cl)Cl (configuration not stated)	2	0	-9	9	-4	12
O=C1C2CCN(CC2)C1Cc1ccccc1O (configuration not stated)	-5	0	1	14	-6	37
FC(F)(F)c1ccc(CN2CCNCC2)cc1	0	0	-2	9	96*	15
Cc1ccc(-c2nc(N(C)C3CCN(C)CC3)c3ccccc3n2)cc1	2	1	2	8	99*	11
Fc1ccc2c(c1)nnn2C1CCN(Cc2ccccc2)CC1	2	0	-1	4	75*	42
C=CCn1c(O)c(C=NCCN2CCOCC2)c(=O)[nH]c1=S	x	x	x	6	x	x
O=C(COc1ccccc1)N1CCN(CCN2C(=O)c3cccc4cccc(c34)C2=O)CC1	11	4	2	4	58*	21
O=S1(=O)CC2(N3CCOCC3)CCCCCCC21 (configuration not stated)	0	0	-3	5	3	25
O=C(COc1ccc(Cl)cc1)N1CCN(Cc2ccc([N+](=O)[O-])cc2)CC1	6	2	1	23	67*	12
CCOC(=O)C1(CCOc2ccccc2)CCN(C2Cc3ccccc3C2)CC1	1	2	7	10	88*	22
Fc1ccc(C2=CCN(C(c3cccs3)c3nnnn3CCc3ccccc3)CC2)cc1 (configuration not stated)	4	1	2	4	100*	15
CCS(=O)(=O)N1CCCC(C(=O)N2CCC3(CC2)OCCO3)C1 (configuration not stated)	4	1	10	11	-5	14
Cn1cc[n+](C)c1P(=S)(c1ccccc1)c1ccccc1	4	4	-1	12	22	14
CCOC(=O)COc1ccc2c(c1)c(C(C)=O)c(C)n2Cc1ccccc1	11	1	-6	16	76*	13
CCOP(=O)(OCC)C(O)c1cccnc1 (configuration not stated)	x	x	x	81*	x	x
Nc1ccc(Cl)cc1C(=O)c1ccccc1Cl	0	x	-4	4	-1	15
O=[N+]([O-])c1ccc(-c2ccccc2)c([As](=O)(O)O)c1	x	x	x	5	x	x
SMILES	ABCG2 inh	ABCB1 inh	PKD1 kinase inh	Avidin fluor	Lmaj promast	GSH bead fluor
CCCCCCCCCOc1ccc2[nH]cc(CCN)c2c1	1	x	x	6	x	63
O=C(COc1ccc(Cl)cc1Cl)N1CCN(C/C=C/c2ccccc2)CC1	1	0	5	15	89*	13
CNCCc1c(C)n[nH]c1C	0	0	0	10	-7	6
COc1ccc(OCC(=O)N2CCN(Cc3nc4cc([N+](=O)[O-])ccc4n3C)CC2)cc1	30	2	-8	11	-5	9
N=c1sccn1Cc1ccc(Cl)cc1Cl	12	2	5	13	66*	4
CN1CCN(c2ccc([N+](=O)[O-])c3no[n+]([O-])c23)CC1	x	x	x	8	x	x
CN1c2ccc([N+](=O)[O-])cc2CC2(C(=O)NC(=O)N(c3ccc(Br)cc3)C2=O)C1c1ccccc1 (configuration not stated)	-2	0	2	12	75*	11
Clc1ccc(OCC#CCN2CCCCCC2)cc1	11	1	-6	10	85*	10
COc1cccc(C(=O)C2CCCN(C3CCOCC3)C2)c1 (configuration not stated)	2	0	13	11	88*	16
Cc1cc([P+](=O)O)c(C)n1-c1ccc(Br)cc1	1	0	-1	32	-4	15
Cc1ccc(-n2cc(CNC(C)Cc3cnccn3)c(-c3cccc(C)c3)n2)cc1 (configuration not stated)	13	4	1	1	65*	14
CCN(CC)c1ccc(CN(C)CCc2ccc(OC)c(OC)c2)cc1	2	2	2	13	63*	33
CN1CCCC(C(=O)c2ccc(Cl)cc2)C1 (configuration not stated)	0	0	0	12	45	13
Clc1ccc(-c2nc3ccc(Cl)cn3c2CN2CCOCC2)cc1	6	1	-2	7	53*	35
CC12CN3CCN(CC(C3)C1O)C2 (configuration not stated)	1	0	-7	9	-1	7
CCN1CCN(C(=O)COc2cc(=O)n(CC)c3ccccc23)CC1	4	0	-10	39	3	10
CCCCOc1ccc(CN2CCN(CCO)CC2)cc1	0	1	3	12	89*	30
CCN1CCN(Cc2cc(Br)ccc2O)CC1	4	1	3	10	85*	12
O=C1CC(N2CCC(n3c(=O)[nH]c4ccccc43)CC2)C(=O)N1c1ccc(F)cc1 (configuration not stated)	3	1	-4	10	-8	8
COc1cccc(CCNCc2ccc(SC)cc2)c1	2	0	-1	10	51*	18
CCCCn1c(O)c(C(C)=NCCc2c[nH]c3ccccc23)c(=O)[nH]c1=O	x	x	x	4	x	x
